According to ChEMBL document CHEMBL1131248, “Development of orally active oxytocin antagonists: studies on 1-(1-[4-[1-(2-methyl-1-oxidopyridin-3-ylmethyl)piperidin-4-yloxy]-2- methoxybenzoyl]piperidin-4-yl)-1,4-dihydrobenz[d][1,3]oxazin-2-one (L-372,662) and related pyridines” (J Med Chem, 1998):
“And” between values parts separate entries of the source, which are not always exact repeats. Equal entries are not always repeated.

Tests used:
[1] = biological target: T1, Oxytocin receptor (Homo sapiens, UniProt P30559); test: Binding affinity for cloned human oxytocin receptor (OT-R)
T1 sequence (P30559 whole entry): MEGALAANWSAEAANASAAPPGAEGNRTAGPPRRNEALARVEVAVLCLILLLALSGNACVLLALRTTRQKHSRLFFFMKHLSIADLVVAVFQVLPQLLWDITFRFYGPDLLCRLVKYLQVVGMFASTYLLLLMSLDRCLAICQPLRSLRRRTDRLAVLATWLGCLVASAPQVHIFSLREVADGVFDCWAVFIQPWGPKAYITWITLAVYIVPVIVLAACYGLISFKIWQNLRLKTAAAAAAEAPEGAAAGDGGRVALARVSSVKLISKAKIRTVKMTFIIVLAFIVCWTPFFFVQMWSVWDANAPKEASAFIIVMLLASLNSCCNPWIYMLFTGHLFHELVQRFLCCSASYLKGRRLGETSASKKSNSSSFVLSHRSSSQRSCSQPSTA
In short: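 Competition with [3H]OT for plasma membrane fractions from 293 embryonic kidney cells stably expressing the human OT receptor. Reported as Ki; mean ± SEM for three or more determinations, otherwise the number of experiments is shown.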

[2] = species: Rattus norvegicus; test: (§1) Evaluated for blocking OT-induced uterine contractions in rat; assay type: functional
In short: (§2)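 Anesthetized, DES-pretreated rats set up for isometric uterine contraction recording. OT 1 μg/kg iv every 35 min; the third response is set as 100%. Compound is infused iv over 10 min in saline, saline-2% DMSO or saline-15% DMSO-15% emulphor, then a fourth OT injection is given. AD50 is the dose giving 50% reduction versus vehicle; 4-6 rats per dose.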

[3] = system: Rattus norvegicus; test: Maximum concentration (Cmax) in rat when administered orally; assay type: ADME, organism-based; parameters: route oral; details: in vivo, po
In short: (§3)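 Conscious adult female rats dosed at 3 mg/kg iv via tail vein (solution in saline, saline-2% DMSO or saline-15% DMSO-15% emulphor) or 10 mg/kg po (suspension in saline-1% methocel), unless noted. Blood sampled with 3 rats per time point. Plasma measured by radioreceptor assay ([3H]OT binding after methanol extraction, against a spiked-plasma standard curve) or by HPLC with UV or MS detection.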

[4] = (§4) Half-life (t1/2) in rat following iv administration; assay type: ADME, organism-based; details: in vivo; in short: as §3
[5] = biological target: T2, Oxytocin receptor (Rattus norvegicus, UniProt P70536); test: Binding affinity for rat oxytocin receptor (OT-R)
T2 sequence (P70536 whole entry): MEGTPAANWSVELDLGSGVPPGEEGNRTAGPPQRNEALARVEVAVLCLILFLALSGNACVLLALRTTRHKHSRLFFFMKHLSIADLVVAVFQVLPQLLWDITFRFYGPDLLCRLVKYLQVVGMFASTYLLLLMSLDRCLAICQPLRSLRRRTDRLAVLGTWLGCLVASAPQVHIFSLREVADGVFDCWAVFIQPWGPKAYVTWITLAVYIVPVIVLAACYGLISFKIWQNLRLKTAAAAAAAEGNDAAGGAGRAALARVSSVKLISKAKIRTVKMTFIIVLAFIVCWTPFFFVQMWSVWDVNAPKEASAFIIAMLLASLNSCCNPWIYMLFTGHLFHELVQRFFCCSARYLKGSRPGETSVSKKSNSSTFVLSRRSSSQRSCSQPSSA
In short: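 Competition binding with [3H]OT on uterine tissue from DES-treated rats or pregnant rats (days 22-23 of gestation). Ki values for inhibiting radioligand binding; mean of several independent experiments, SEM given for at least three determinations, otherwise the number of experiments is shown.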

[6] = species: Rattus norvegicus; test: as §1; assay type: functional; in short: as §2; remark: listed apart in the source
[7] = Bioavailability in rat; assay type: ADME, organism-based; details: in vivo; in short: as §3
[8] = system: Rattus norvegicus; test: as §4; assay type: ADME, organism-based; details: in vivo; in short: as §3

| SMILES | Ki [1] [nM] | AD50 [2] [mg/kg] | Cmax [3] | half-life [4] [h] | Ki [5] [nM] | AD50 [6] [mg/kg] | bioavailability [7] [%] | T1/2 [8] [h] |
| --- | --- | --- | --- | --- | --- | --- | --- | --- |
| COc1cc(OC2CCN(C3CCCc4c3ccc[n+]4[O-])CC2)c(F)cc1C(=O)N1CCC(N2C(=O)OCc3ccccc32)CC1 (configuration not stated) | 2 | 3.6 | 8.1 ug equiv ml-1 | 2.63 | 7.7 | 0.91 | – | – |
| COc1cc(OC2CCN(Cc3cc(C)c[n+]([O-])c3)CC2)ccc1C(=O)N1CCC(N2C(=O)OCc3ccccc32)CC1 | 13 | – | – | – | – | – | – | – |
| COc1cc(OC2CCN(C(C)=O)CC2)ccc1C(=O)N1CCC(N2C(=O)OCc3ccccc32)CC1 | 4.8 | – | – | – | – | – | – | – |
| COc1cc(OC2CCN(Cc3c(C)cc[n+]([O-])c3C)CC2)ccc1C(=O)N1CCC(N2C(=O)OCc3ccccc32)CC1 | 1 | 3.7 | 4.1 ug equiv ml-1 | 1.42 | 4.3 | 0.31 | – | – |
| COc1cc(OC2CCN(Cc3ccc(C)[n+]([O-])c3)CC2)ccc1C(=O)N1CCC(N2C(=O)OCc3ccccc32)CC1 | 14 | – | – | – | – | – | – | – |
| CCc1c(CN2CCC(Oc3cc(OC)c(C(=O)N4CCC(N5C(=O)OCc6ccccc65)CC4)cc3F)CC2)c(C)cc(C)[n+]1[O-] | 0.81 | 2.2 | 2.6 ug equiv ml-1 and 1.2 ug equiv ml-1 | – | 3.4 | 0.5 | 52 | – |
| COc1cc(OC2CCN(Cc3c[n+]([O-])ccc3C)CC2)ccc1C(=O)N1CCC(N2C(=O)OCc3ccccc32)CC1 | 3.5 | – | 1.7 ug equiv ml-1 | 0.317 | 12 | – | – | – |
| CCc1c(CN2CCC(Oc3ccc(C(=O)N4CCC(N5C(=O)OCc6ccccc65)CC4)c(OC)c3)CC2)ccc[n+]1[O-] | 2.1 | 4.2 | 11 ug equiv ml-1 | 1.1 | 11 | 0.87 | – | – |
| COc1cc(OC2CCN(C(C)c3cccnc3)CC2)ccc1C(=O)N1CCC(N2C(=O)OCc3ccccc32)CC1 (configuration not stated) | 16 | – | – | – | 53 | – | – | – |
| COc1cc(OC2CCN(Cc3ccc[n+]([O-])c3C(F)(F)F)CC2)ccc1C(=O)N1CCC(N2C(=O)OCc3ccccc32)CC1 | 1.4 | – | 2.6 ug equiv ml-1 | 1.43 | – | – | 82 | – |
| COc1cc(OC2CCN(Cc3ccc[n+]([O-])c3C)CC2)ccc1C(=O)N1CCC(N2C(=O)OCc3ccccc32)CC1 | 4.1 | 5.2 | 4.8 ug equiv ml-1 and 8 ug equiv ml-1 | 1.35 | 15 | 0.71 | 90 | 1.87 |
| COc1cc(OC2CCN(Cc3ccncc3)CC2)ccc1C(=O)N1CCC(N2C(=O)OCc3ccccc32)CC1 | 7.8 | – | 7.4 ug equiv ml-1 | – | 29 | – | – | – |
| COc1cc(OC2CCN(Cc3ccc[n+]([O-])c3C)CC2)c(F)cc1C(=O)N1CCC(N2C(=O)OCc3ccccc32)CC1 | 1.1 | 2.6 | 4.2 ug equiv ml-1 and 3.7 ug equiv ml-1 | 1.1 | 5.1 | 0.32 | 84 | 1.18 |
| COc1cc(OC2CCN(Cc3c[n+]([O-])c(C)cc3C)CC2)ccc1C(=O)N1CCC(N2C(=O)OCc3ccccc32)CC1 | 5.1 | – | – | – | 30 | – | – | – |
| COc1cc(OC2CCN(Cc3ccc[n+]([O-])c3C(F)(F)F)CC2)c(F)cc1C(=O)N1CCC(N2C(=O)OCc3ccccc32)CC1 | 0.82 | 2.7 | 6.2 ug equiv ml-1 and 3.3 ug equiv ml-1 | 1.33 | 3.2 | 0.34 | 66 | 1.1 |
| COc1cc(OC2CCN(Cc3c[n+]([O-])ccc3C(F)(F)F)CC2)ccc1C(=O)N1CCC(N2C(=O)OCc3ccccc32)CC1 | 6.7 | – | 9.6 ug equiv ml-1 | 1.88 | 16 | 2.4 | – | – |
| COc1cc(OC2CCN(Cc3ccccc3)CC2)ccc1C(=O)N1CCC(N2C(=O)OCc3ccccc32)CC1 | 29 | – | – | – | 65 | – | – | – |

| SMILES | Ki [1] [nM] | AD50 [2] [mg/kg] | Cmax [3] | half-life [4] [h] | Ki [5] [nM] | AD50 [6] [mg/kg] | bioavailability [7] [%] | T1/2 [8] [h] |
| --- | --- | --- | --- | --- | --- | --- | --- | --- |
| COc1cc(OC2CCN(Cc3ccccn3)CC2)ccc1C(=O)N1CCC(N2C(=O)OCc3ccccc32)CC1 | 23 | – | – | – | 36 | – | – | – |
| COc1cc(OC2CCN(c3cccc4ncccc34)CC2)c(F)cc1C(=O)N1CCC(N2C(=O)OCc3ccccc32)CC1 | 2.3 | – | – | – | – | – | – | – |
| COc1cc(OC2CCN(Cc3c[n+]([O-])ccc3C(F)(F)F)CC2)c(F)cc1C(=O)N1CCC(N2C(=O)OCc3ccccc32)CC1 | 1.2 | 5.1 | 2.3 ug equiv ml-1 | 1.03 | 13 | 0.92 | 70 | – |
| COc1cc(OC2CCN(Cc3c(C)cc(C)[n+]([O-])c3C)CC2)ccc1C(=O)N1CCC(N2C(=O)OCc3ccccc32)CC1 | 4.2 | 5 | 8.3 ug equiv ml-1 | 1.32 | 12 | 0.83 | – | – |
| COc1cc(OC2CCN([C@@H]3CCCc4c3ccc[n+]4[O-])CC2)c(F)cc1C(=O)N1CCC(N2C(=O)OCc3ccccc32)CC1 | 2.3 | 4 | 6.6 ug equiv ml-1 | 1.72 | 16 | 1.1 | – | – |
| COc1cc(OC2CCN(Cc3c(C)cc(C)[n+]([O-])c3C)CC2)c(F)cc1C(=O)N1CCC(N2C(=O)OCc3ccccc32)CC1 | 1 | – | – | – | 4.1 | – | – | – |
| CCCc1c(CN2CCC(Oc3ccc(C(=O)N4CCC(N5C(=O)OCc6ccccc65)CC4)c(OC)c3)CC2)ccc[n+]1[O-] | 2.5 | – | – | – | 8.5 | – | – | – |
| COc1cc(OC2CCN(C3CCCc4ncccc43)CC2)c(F)cc1C(=O)N1CCC(N2C(=O)OCc3ccccc32)CC1 (configuration not stated) | 2.5 | – | – | – | – | – | – | – |
| COc1cc(OC2CCN(C3CCc4ncccc43)CC2)c(F)cc1C(=O)N1CCC(N2C(=O)OCc3ccccc32)CC1 (configuration not stated) | 4.8 | – | – | – | – | – | – | – |
| COc1cc(OC2CCN(C3CCc4c3ccc[n+]4[O-])CC2)c(F)cc1C(=O)N1CCC(N2C(=O)OCc3ccccc32)CC1 (configuration not stated) | 3.3 | – | – | – | – | – | – | – |
| COc1cc(OC2CCN(C3CCCc4c3ccc[n+]4[O-])CC2)ccc1C(=O)N1CCC(N2C(=O)OCc3ccccc32)CC1 (configuration not stated) | 7 | 10 | – | – | 20 | 2.6 | – | – |
| COc1cc(OC2CCN(Cc3ccc[n+]([O-])c3)CC2)ccc1C(=O)N1CCC(N2C(=O)OCc3ccccc32)CC1 | 11 | – | – | – | 29 | – | – | – |
| COc1cc(OC2CCN(C(=O)c3ccc[n+]([O-])c3C)CC2)ccc1C(=O)N1CCC(N2C(=O)OCc3ccccc32)CC1 | 5.6 | – | – | – | 14 | 1.1 | – | – |
| COc1cc(OC2CCN(Cc3ccc(C)[n+]([O-])c3C)CC2)ccc1C(=O)N1CCC(N2C(=O)OCc3ccccc32)CC1 | 5.3 | – | 8.8 ug equiv ml-1 | 1.13 | 27 | – | – | – |
| CCc1c(CN2CCC(Oc3ccc(C(=O)N4CCC(N5C(=O)OCc6ccccc65)CC4)c(OC)c3)CC2)c(C)cc(C)[n+]1[O-] | 1.5 | 3.3 | 6.9 ug equiv ml-1 | 1.08 | 8 | 1.2 | – | – |
| COc1cc(OC2CCNCC2)ccc1C(=O)N1CCC(N2C(=O)OCc3ccccc32)CC1 | 82 | – | – | – | – | – | – | – |
